Reference: ChEMBL document CHEMBL4732120, “Discovery of novel PARP/PI3K dual inhibitors with high efficiency against BRCA-proficient triple negative breast cancer” (Eur J Med Chem, 2021)
Values belong to the compound of their own block, whether it stands above or below them. The source made the active and inactive calls. No cut-off for these calls is given here.

What was measured:
[1] = target: T1, Phosphatidylinositol 4,5-bisphosphate 3-kinase catalytic subunit alpha isoform (Homo sapiens, UniProt P42336); assay: Inhibition of PI3Kalpha (unknown origin) at 100 nM relative to control
T1 sequence (P42336 whole entry, canonical isoform): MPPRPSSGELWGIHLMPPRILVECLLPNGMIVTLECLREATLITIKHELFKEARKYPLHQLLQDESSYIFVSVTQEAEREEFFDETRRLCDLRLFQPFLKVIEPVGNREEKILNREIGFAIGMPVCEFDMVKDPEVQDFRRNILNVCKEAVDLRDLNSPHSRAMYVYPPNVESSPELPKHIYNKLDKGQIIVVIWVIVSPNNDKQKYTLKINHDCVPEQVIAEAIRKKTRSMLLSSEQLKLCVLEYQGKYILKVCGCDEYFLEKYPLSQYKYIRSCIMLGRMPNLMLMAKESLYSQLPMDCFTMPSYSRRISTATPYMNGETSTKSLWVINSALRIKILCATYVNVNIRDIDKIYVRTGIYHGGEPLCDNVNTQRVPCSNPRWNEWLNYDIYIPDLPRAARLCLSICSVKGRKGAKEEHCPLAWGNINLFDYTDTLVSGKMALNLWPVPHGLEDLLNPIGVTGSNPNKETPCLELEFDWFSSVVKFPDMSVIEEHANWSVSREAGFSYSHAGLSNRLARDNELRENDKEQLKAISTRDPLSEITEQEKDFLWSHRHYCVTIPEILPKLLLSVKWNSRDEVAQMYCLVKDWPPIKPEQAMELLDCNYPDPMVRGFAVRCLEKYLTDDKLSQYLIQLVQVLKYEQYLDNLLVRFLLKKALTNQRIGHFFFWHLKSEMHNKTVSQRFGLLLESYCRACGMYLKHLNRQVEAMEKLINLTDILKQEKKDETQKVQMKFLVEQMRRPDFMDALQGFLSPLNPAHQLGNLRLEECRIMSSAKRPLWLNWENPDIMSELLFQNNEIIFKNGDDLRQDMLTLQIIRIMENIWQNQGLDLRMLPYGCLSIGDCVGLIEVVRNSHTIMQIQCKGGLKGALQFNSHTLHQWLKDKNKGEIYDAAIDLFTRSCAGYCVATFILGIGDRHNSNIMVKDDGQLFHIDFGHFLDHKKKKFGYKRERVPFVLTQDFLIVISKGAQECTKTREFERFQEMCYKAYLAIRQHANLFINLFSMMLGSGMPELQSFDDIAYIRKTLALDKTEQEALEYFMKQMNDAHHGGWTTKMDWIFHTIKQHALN

[2] = target: T2, Poly [ADP-ribose] polymerase 1 (Homo sapiens, UniProt P09874); settings: dose 10.0 nM
T2 sequence (P09874 whole entry): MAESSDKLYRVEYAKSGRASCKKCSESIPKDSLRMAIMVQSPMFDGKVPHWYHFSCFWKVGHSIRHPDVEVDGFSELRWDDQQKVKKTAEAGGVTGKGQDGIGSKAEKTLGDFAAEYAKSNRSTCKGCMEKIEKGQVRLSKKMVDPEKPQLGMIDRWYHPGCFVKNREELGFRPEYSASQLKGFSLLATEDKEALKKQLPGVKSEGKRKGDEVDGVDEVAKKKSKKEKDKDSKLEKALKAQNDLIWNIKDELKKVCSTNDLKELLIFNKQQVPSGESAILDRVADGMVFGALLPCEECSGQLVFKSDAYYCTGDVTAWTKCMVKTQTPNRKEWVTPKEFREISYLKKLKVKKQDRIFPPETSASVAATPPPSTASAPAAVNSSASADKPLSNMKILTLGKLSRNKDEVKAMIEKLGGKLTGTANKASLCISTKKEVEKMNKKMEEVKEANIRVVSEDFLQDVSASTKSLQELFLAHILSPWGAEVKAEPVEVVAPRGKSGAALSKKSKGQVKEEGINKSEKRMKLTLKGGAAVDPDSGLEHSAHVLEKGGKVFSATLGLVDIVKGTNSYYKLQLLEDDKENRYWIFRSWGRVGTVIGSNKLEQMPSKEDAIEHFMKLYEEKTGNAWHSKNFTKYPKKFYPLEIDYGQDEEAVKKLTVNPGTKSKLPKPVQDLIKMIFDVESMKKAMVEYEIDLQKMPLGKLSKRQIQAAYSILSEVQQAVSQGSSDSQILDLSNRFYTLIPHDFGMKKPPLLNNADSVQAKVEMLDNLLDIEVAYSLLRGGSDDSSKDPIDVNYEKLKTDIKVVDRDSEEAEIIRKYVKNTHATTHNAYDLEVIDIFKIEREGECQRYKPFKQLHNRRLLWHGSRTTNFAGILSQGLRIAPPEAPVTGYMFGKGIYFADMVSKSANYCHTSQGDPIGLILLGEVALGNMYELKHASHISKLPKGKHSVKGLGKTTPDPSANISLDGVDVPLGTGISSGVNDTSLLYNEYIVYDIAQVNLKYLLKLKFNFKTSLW

[3] = test system: MDA-MB-468; assay: Inhibition of PARP1/PI3Kalpha in human MDA-MB-468 cells assessed as down regulation of BRCA2 mRNA expression at 2 uM by RT-PCR analysis
[4] = test system: MDA-MB-468; assay: Inhibition of PARP1/PI3Kalpha in human MDA-MB-468 cells assessed as down regulation of BRCA1 mRNA expression at 2 uM by RT-PCR analysis
[5] = test system: MDA-MB-468; assay: Induction of apoptosis in human MDA-MB-468 cells assessed as necrotic cells at 2 uM measured after 72 hrs by Annexin V-FITC/propidium iodide staining based flow cytometry (reference value: 0.13%); assay type: functional
[6] = test system: MDA-MB-468; assay: Antitumor activity against human MDA-MB-468 cells xenografted in BALB/c mouse assessed as tumor growth inhibition at 50 mg/kg, ip administered every two days for 34 days relative to control; settings: MDA-MB-468, ip, 816 h, read-out: TGI
[7] = test system: MDA-MB-468; assay: Induction of apoptosis in human MDA-MB-468 cells assessed as early apoptotic cells at 2 uM measured after 72 hrs by Annexin V-FITC/propidium iodide staining based flow cytometry (reference value: 3.88%); assay type: functional
[8] = test system: MDA-MB-468; assay: Induction of apoptosis in human MDA-MB-468 cells assessed as viable cells at 2 uM measured after 72 hrs by Annexin V-FITC/propidium iodide staining based flow cytometry (reference value: 95.2%); assay type: functional; settings: read-out: Activity
[9] = target: T1, Phosphatidylinositol 4,5-bisphosphate 3-kinase catalytic subunit alpha isoform; assay: Inhibition of PI3Kalpha (unknown origin)
Outline: (§1)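 PARP-1 and PI3Kα enzyme inhibition. IC50 taken from dose-response curves and given as mean ± SD of three independent experiments.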

[10] = test system: MDA-MB-468; assay: Antiproliferative activity against human MDA-MB-468 cells measured after 7 days by Celltiter-glo assay; assay type: functional, cell-based; settings: MDA-MB-468, 168 h
Outline: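 MDA-MB-468 cells grown in RPMI1640 with 10% FBS at 37 °C, 5% CO2. Seeded the day before dosing, grown 12 h, then exposed to a range of concentrations for 7 days. Viability read by CellTiter-Glo luminescence after 10 min at room temperature. Inhibition % = (1 − (RLU cpd − blank)/(RLU DMSO − blank)) × 100. IC50 from nonlinear regression of normalized dose-response.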

[11] = target: T2, Poly [ADP-ribose] polymerase 1; assay: Inhibition of PARP1 (unknown origin); outline: as §1
[12] = Solubility of compound at pH 7; assay type: physicochemical; settings: buffer
[13] = Solubility of compound; assay type: physicochemical
[14] = test system: MDA-MB-468; assay: Inhibition of PARP1/PI3Kalpha in human MDA-MB-468 cells assessed as down regulation of BRCA1 mRNA expression at 1 uM by RT-PCR analysis
[15] = test system: MDA-MB-468; assay: Inhibition of PARP1/PI3Kalpha in human MDA-MB-468 cells assessed as down regulation of BRCA2 mRNA expression at 1 uM by RT-PCR analysis
[16] = test system: MDA-MB-468; assay: Induction of apoptosis in human MDA-MB-468 cells assessed as necrotic cells at 1 uM measured after 72 hrs by Annexin V-FITC/propidium iodide staining based flow cytometry (reference value: 0.13%); assay type: functional
[17] = test system: MDA-MB-468; assay: Antitumor activity against human MDA-MB-468 cells xenografted in BALB/c mouse assessed as tumor growth inhibition at 27.5 mg/kg, ip administered every two days for 34 days relative to control; settings: MDA-MB-468, ip, 816 h, read-out: TGI
[18] = test system: MDA-MB-468; assay: Induction of apoptosis in human MDA-MB-468 cells assessed as late apoptotic cells at 1 uM measured after 72 hrs by Annexin V-FITC/propidium iodide staining based flow cytometry (reference value: 0.78%); assay type: functional
[19] = test system: MDA-MB-468; assay: Induction of apoptosis in human MDA-MB-468 cells assessed as early apoptotic cells at 1 uM measured after 72 hrs by Annexin V-FITC/propidium iodide staining based flow cytometry (reference value: 3.88%); assay type: functional
[20] = test system: MDA-MB-468; assay: Induction of apoptosis in human MDA-MB-468 cells assessed as viable cells at 1 uM measured after 72 hrs by Annexin V-FITC/propidium iodide staining based flow cytometry (reference value: 95.2%); assay type: functional; settings: read-out: Activity

SMILES: O=C(c1cc(Cc2n[nH]c(=O)c3ccccc23)ccc1F)N1CCN(C(=O)C2CC2)CC1 [OLAPARIB]
inhibition [3]: Active | inhibition [4]: Active | Activity [5]: 0.16% | inhibition in vivo at 50 mg/kg [6]: 28.5% | Activity [7]: 6.6% | viability at 2 µM [8]: 91.5%

SMILES: NC(=O)c1cccc2cc(C(=O)N3CCN(c4cc(-c5cnc(N)cc5C(F)(F)F)nc(N5CCOCC5)n4)CC3)oc12
inhibition [1]: 80% | inhibition [2]: 51%

SMILES: Cl.NC(=O)c1cccc2cc(C(=O)N3CCN(c4nc(-c5cnc(NC(=O)CN6CCOCC6)cc5C(F)(F)F)nc(N5CCOCC5)n4)CC3)oc12
solubility [12]: > 10000 µg/mL

SMILES: NC(=O)c1cccc2cc(C(=O)N3CCN(c4nc(-c5cnc(NC(=O)CN6CCOCC6)cc5C(F)(F)F)nc(N5CCOCC5)n4)CC3)oc12
inhibition [14]: Active | inhibition [15]: Active

SMILES: NC(=O)c1cccc2cc(C(=O)N3CCN(c4cc(-c5cnc(N)nc5)nc(N5CCOCC5)n4)CC3)oc12
inhibition [1]: 60% | inhibition [2]: 85%

SMILES: NC(=O)c1cccc2cc(C(=O)N3CCN(c4cc(-n5c(C(F)F)nc6ccccc65)nc(N5CCOCC5)n4)CC3)oc12
inhibition [1]: 26% | inhibition [2]: 38%

SMILES: Nc1cc(C(F)(F)F)c(-c2cc(N3CCOCC3)nc(N3CCOCC3)n2)cn1 [BUPARLISIB]
Activity [16]: 0.16% | inhibition [14]: Active | inhibition in vivo at 27.5 mg/kg [17]: 33.4% | Activity [18]: 1.82% | Activity [19]: 6.13% | inhibition [15]: Active | inhibition [1]: 82% | viability at 1 µM [20]: 91.9%

Now from value to compound:

inhibition [1]: 8% | inhibition [2]: 62%
SMILES: NC(=O)c1cccc2cc(C(=O)N3CCN(c4nc(-c5ccc6[nH]ccc6c5)nc(N5CCOCC5)n4)CC3)oc12

inhibition [1]: 5% | inhibition [2]: 51%
SMILES: NC(=O)c1cccc2cc(C(=O)N3CCN(c4nc(-c5ccc(N)c(F)c5)nc(N5CCOCC5)n4)CC3)oc12

IC50 [9]: 0.0396 µM | IC50 [10]: 4.06 µM | IC50 [11]: 0.0073 µM
SMILES: NC(=O)c1cccc2cc(C(=O)N3CCN(c4nc(-c5cnc(N)cc5C(F)(F)F)nc(N5CCOCC5)n4)CC3)oc12 [listing 1 of 2 here]

inhibition [1]: 77% | inhibition [2]: 60%
SMILES: NC(=O)c1cccc2cc(C(=O)N3CCN(c4nc(-c5cnc(N)cc5C(F)(F)F)nc(N5CCOCC5)n4)CC3)oc12 [listing 2 of 2 here]

solubility [12]: < 100 µg/mL
SMILES: Cl.NC(=O)c1cccc2cc(C(=O)N3CCN(c4nc(-c5cnc(N)cc5C(F)(F)F)nc(N5CCOCC5)n4)CC3)oc12

IC50 [9]: 0.0063 µM | inhibition [1]: 86% | solubility [13]: Insoluble | inhibition [2]: 70% | IC50 [11]: 0.0058 µM
SMILES: NC(=O)c1cccc2cc(C(=O)N3CCN(c4nc(-c5cnc(N)nc5)nc(N5CCOCC5)n4)CC3)oc12

inhibition [1]: 29% | inhibition [2]: 36%
SMILES: NC(=O)c1cccc2cc(C(=O)N3CCN(c4nc(N5CCOCC5)nc(-n5c(C(F)F)nc6ccccc65)n4)CC3)oc12

IC50 [9]: 0.119 µM | inhibition [1]: 79% | inhibition [2]: 61% | IC50 [11]: 0.0108 µM
SMILES: NC(=O)c1cccc2cc(C(=O)N3CCN(c4nc(-c5ccc(N)nc5)nc(N5CCOCC5)n4)CC3)oc12
